Experimental data: ChEMBL document CHEMBL5724801, “EUbOPEN Chemogenomics Library - Multiplex” (2024)
Several values for one entry are separate records, joined by “and”; a condition that tells them apart may be missing. Identical values can stand only once.

system: Fibroblast; assay: Multiplex assay against human fibroblast; format: toxicity, cell-based; conditions: 12 h, 1 µM, compound concentration 1 uM
In short: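 Live cells carried four stains from seeding: Hoechst33342, BioTracker Green Microtubule Cytoskeleton Dye, MitoTracker Red and Annexin V Alexa Fluor 680. They were imaged on a CQ1 microscope at 37°C and 5% CO2 after compound addition. Using CellPathfinder machine-learning gating, cells were split into Hoechst high-intensity objects or normal cells, normal cells into healthy, pyknosed or fragmented nuclei, and pyknosed cells into mitotic or apoptotic; tubulin, mitochondrial-mass and membrane-permeability phenotypes are per cents of healthy-nucleus cells.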

What does the source list for `CCC(=O)OCC(=O)[C@@]1(OC(=O)CC)[C@@H](C)C[C@H]2[C@@H]3CCC4=CC(=O)C=C[C@]4(C)[C@@]3(Cl)[C@@H](O)C[C@@]21C` [BECLOMETHASONE DIPROPIONATE]?
Population Apoptotic (%): 38% and 42%; Population Fragmented Nuclei (%): 13% and 30%; Population Healthy Nuclei (%): 73% and 40%; Population Hoechst High Intensity Objects (%): 3%; Population Membrane Permeable-Phenotype (%): 1% and 5%; Population Mitochondria Different-Phenotype (%): 2% and 10%; Population Mitotic Cells (%): 61% and 57%; Population Normal (%): 96%; Population Pyknosed Nuclei (%): 13% and 30%; Population Tubulin-Different-Phenotype (%): 47% and 63%; Total Cell Count: 135 and 155

How did the “Population Apoptotic (%)” value turn out when `O=c1ccc2ccc(OCCCCN3CCN(c4cccc5sccc45)CC3)cc2[nH]1` [BREXPIPRAZOLE] was run?
Its value is 56% and 48%.

And the “Population Fragmented Nuclei (%)” value?
The value was 17% and 33%.

What about the “Population Healthy Nuclei (%)” value of the same molecule?
Its value is 62% and 44%.

And the “Population Hoechst High Intensity Objects (%)” value?
The value was 2% and 5%.

And the “Population Membrane Permeable-Phenotype (%)” value?
The value was 0% and 2%.

And the “Population Mitochondria Different-Phenotype (%)” value?
Its value is 5% and 15%.

What about the “Population Mitotic Cells (%)” value of the same molecule?
Its value is 44% and 51%.

What about the “Population Normal (%)” value of the same molecule?
Its value is 97% and 94%.

What about the “Population Pyknosed Nuclei (%)” value of the same molecule?
The value was 20% and 21%.

And the “Population Tubulin-Different-Phenotype (%)” value?
Its value is 41% and 73%.

And the “Total Cell Count” value?
Its value is 126 and 169.

same assay, conditions: 12 h, 10 µM, compound concentration 10 uM

Which “Population Apoptotic (%)” value does the source give for `CCC(=O)OCC(=O)[C@@]1(OC(=O)CC)[C@@H](C)C[C@H]2[C@@H]3CCC4=CC(=O)C=C[C@]4(C)[C@@]3(Cl)[C@@H](O)C[C@@]21C` [BECLOMETHASONE DIPROPIONATE] here?
The value was 40%.

What about the “Population Healthy Nuclei (%)” value of the same molecule?
The value was 69% and 42%.

And the “Population Hoechst High Intensity Objects (%)” value?
The value was 8% and 5%.

And the “Population Mitochondria Different-Phenotype (%)” value?
The value was 17% and 20%.

And the “Population Mitotic Cells (%)” value?
The value was 60% and 59%.

And the “Population Normal (%)” value?
The value was 91% and 94%.

What about the “Population Pyknosed Nuclei (%)” value of the same molecule?
Its value is 20% and 24%.

And the “Population Tubulin-Different-Phenotype (%)” value?
The value was 87% and 94%.

What about the “Total Cell Count” value of the same molecule?
The value was 157 and 96.

With `O=c1ccc2ccc(OCCCCN3CCN(c4cccc5sccc45)CC3)cc2[nH]1` [BREXPIPRAZOLE] as the molecule, how does the “Population Apoptotic (%)” value read?
Its value is 68% and 45%.

And the “Population Fragmented Nuclei (%)” value?
The value was 16% and 30%.

What about the “Population Healthy Nuclei (%)” value of the same molecule?
The value was 64% and 49%.

And the “Population Hoechst High Intensity Objects (%)” value?
Its value is 1% and 11%.

What about the “Population Membrane Permeable-Phenotype (%)” value of the same molecule?
Its value is 0% and 2%.

What about the “Population Mitochondria Different-Phenotype (%)” value of the same molecule?
The value was 39% and 25%.

And the “Population Mitotic Cells (%)” value?
The value was 31% and 54%.

And the “Population Normal (%)” value?
The value was 98% and 88%.

And the “Population Pyknosed Nuclei (%)” value?
Its value is 19% and 20%.

What about the “Population Tubulin-Different-Phenotype (%)” value of the same molecule?
Its value is 83% and 81%.

And the “Total Cell Count” value?
The value was 203 and 243.

same assay, conditions: 24 h, 1 µM, compound concentration 1 uM

With `CCC(=O)OCC(=O)[C@@]1(OC(=O)CC)[C@@H](C)C[C@H]2[C@@H]3CCC4=CC(=O)C=C[C@]4(C)[C@@]3(Cl)[C@@H](O)C[C@@]21C` [BECLOMETHASONE DIPROPIONATE] as the molecule, how does the “Population Apoptotic (%)” value read?
The value was 50% and 47%.

What about the “Population Fragmented Nuclei (%)” value of the same molecule?
The value was 16% and 30%.

What about the “Population Healthy Nuclei (%)” value of the same molecule?
Its value is 65% and 45%.

And the “Population Hoechst High Intensity Objects (%)” value?
The value was 1% and 6%.

What about the “Population Membrane Permeable-Phenotype (%)” value of the same molecule?
The value was 3% and 7%.

What about the “Population Mitochondria Different-Phenotype (%)” value of the same molecule?
The value was 2% and 7%.

And the “Population Mitotic Cells (%)” value?
Its value is 50% and 52%.

And the “Population Normal (%)” value?
Its value is 98% and 93%.

What about the “Population Pyknosed Nuclei (%)” value of the same molecule?
The value was 18% and 24%.

What about the “Population Tubulin-Different-Phenotype (%)” value of the same molecule?
The value was 34% and 60%.

What about the “Total Cell Count” value of the same molecule?
The value was 134 and 150.

`O=c1ccc2ccc(OCCCCN3CCN(c4cccc5sccc45)CC3)cc2[nH]1` [BREXPIPRAZOLE] was tested. Which “Population Apoptotic (%)” value did it give?
The value was 56% and 33%.

And the “Population Fragmented Nuclei (%)” value?
Its value is 17% and 32%.

And the “Population Healthy Nuclei (%)” value?
Its value is 69% and 52%.

And the “Population Hoechst High Intensity Objects (%)” value?
Its value is 1% and 3%.

And the “Population Membrane Permeable-Phenotype (%)” value?
The value was 0% and 2%.

And the “Population Mitochondria Different-Phenotype (%)” value?
Its value is 8% and 14%.

What about the “Population Mitotic Cells (%)” value of the same molecule?
The value was 43% and 66%.

What about the “Population Normal (%)” value of the same molecule?
Its value is 98% and 96%.

And the “Population Pyknosed Nuclei (%)” value?
Its value is 13% and 14%.

What about the “Population Tubulin-Different-Phenotype (%)” value of the same molecule?
Its value is 43% and 76%.

What about the “Total Cell Count” value of the same molecule?
The value was 122 and 173.

same assay, conditions: 24 h, 10 µM, compound concentration 10 uM

What does the source list for `CCC(=O)OCC(=O)[C@@]1(OC(=O)CC)[C@@H](C)C[C@H]2[C@@H]3CCC4=CC(=O)C=C[C@]4(C)[C@@]3(Cl)[C@@H](O)C[C@@]21C` [BECLOMETHASONE DIPROPIONATE]?
Population Apoptotic (%): 40% and 19%; Population Fragmented Nuclei (%): 13% and 38%; Population Healthy Nuclei (%): 66% and 40%; Population Hoechst High Intensity Objects (%): 6%; Population Mitochondria Different-Phenotype (%): 30% and 12%; Population Mitotic Cells (%): 59% and 80%; Population Normal (%): 93%; Population Pyknosed Nuclei (%): 19% and 21%; Population Tubulin-Different-Phenotype (%): 86% and 79%; Total Cell Count: 148 and 104

How did the “Population Apoptotic (%)” value turn out when `O=c1ccc2ccc(OCCCCN3CCN(c4cccc5sccc45)CC3)cc2[nH]1` [BREXPIPRAZOLE] was run?
Its value is 58% and 65%.

What about the “Population Fragmented Nuclei (%)” value of the same molecule?
Its value is 13% and 30%.

And the “Population Healthy Nuclei (%)” value?
The value was 54% and 40%.

What about the “Population Hoechst High Intensity Objects (%)” value of the same molecule?
The value was 13% and 19%.

What about the “Population Membrane Permeable-Phenotype (%)” value of the same molecule?
Its value is 0%.

What about the “Population Mitochondria Different-Phenotype (%)” value of the same molecule?
The value was 63% and 34%.

And the “Population Mitotic Cells (%)” value?
The value was 41% and 34%.

And the “Population Normal (%)” value?
Its value is 86% and 80%.

And the “Population Pyknosed Nuclei (%)” value?
The value was 31% and 28%.

And the “Population Tubulin-Different-Phenotype (%)” value?
The value was 85% and 71%.

What about the “Total Cell Count” value of the same molecule?
Its value is 218 and 239.

same assay, conditions: 48 h, 1 µM, compound concentration 1 uM

How did the “Population Apoptotic (%)” value turn out when `CCC(=O)OCC(=O)[C@@]1(OC(=O)CC)[C@@H](C)C[C@H]2[C@@H]3CCC4=CC(=O)C=C[C@]4(C)[C@@]3(Cl)[C@@H](O)C[C@@]21C` [BECLOMETHASONE DIPROPIONATE] was run?
The value was 28% and 52%.

And the “Population Fragmented Nuclei (%)” value?
Its value is 13% and 31%.

What about the “Population Healthy Nuclei (%)” value of the same molecule?
The value was 56% and 41%.

What about the “Population Hoechst High Intensity Objects (%)” value of the same molecule?
Its value is 3% and 7%.

What about the “Population Membrane Permeable-Phenotype (%)” value of the same molecule?
Its value is 1% and 5%.

What about the “Population Mitochondria Different-Phenotype (%)” value of the same molecule?
Its value is 15% and 9%.

And the “Population Mitotic Cells (%)” value?
Its value is 71% and 47%.

What about the “Population Normal (%)” value of the same molecule?
The value was 96% and 92%.

What about the “Population Pyknosed Nuclei (%)” value of the same molecule?
Its value is 30% and 27%.

What about the “Population Tubulin-Different-Phenotype (%)” value of the same molecule?
The value was 61% and 54%.

And the “Total Cell Count” value?
Its value is 132 and 143.

For `O=c1ccc2ccc(OCCCCN3CCN(c4cccc5sccc45)CC3)cc2[nH]1` [BREXPIPRAZOLE], which “Population Apoptotic (%)” value is on record?
The value was 62% and 60%.

What about the “Population Fragmented Nuclei (%)” value of the same molecule?
Its value is 24% and 42%.

And the “Population Healthy Nuclei (%)” value?
The value was 62% and 51%.

And the “Population Hoechst High Intensity Objects (%)” value?
Its value is 4%.

And the “Population Membrane Permeable-Phenotype (%)” value?
The value was 0% and 1%.

And the “Population Mitochondria Different-Phenotype (%)” value?
Its value is 10% and 9%.

And the “Population Mitotic Cells (%)” value?
The value was 37% and 40%.

What about the “Population Normal (%)” value of the same molecule?
Its value is 95%.

What about the “Population Pyknosed Nuclei (%)” value of the same molecule?
Its value is 12% and 5%.

And the “Population Tubulin-Different-Phenotype (%)” value?
Its value is 52% and 67%.

What about the “Total Cell Count” value of the same molecule?
Its value is 133 and 175.

same assay, conditions: 48 h, 10 µM, compound concentration 10 uM

`CCC(=O)OCC(=O)[C@@]1(OC(=O)CC)[C@@H](C)C[C@H]2[C@@H]3CCC4=CC(=O)C=C[C@]4(C)[C@@]3(Cl)[C@@H](O)C[C@@]21C` [BECLOMETHASONE DIPROPIONATE] was tested. Which “Population Apoptotic (%)” value did it give?
Its value is 67% and 37%.

And the “Population Fragmented Nuclei (%)” value?
Its value is 21% and 33%.

And the “Population Healthy Nuclei (%)” value?
Its value is 54% and 33%.

And the “Population Hoechst High Intensity Objects (%)” value?
The value was 6% and 3%.

And the “Population Membrane Permeable-Phenotype (%)” value?
Its value is 0% and 18%.

And the “Population Mitotic Cells (%)” value?
The value was 32% and 62%.

And the “Population Normal (%)” value?
The value was 93% and 96%.

And the “Population Pyknosed Nuclei (%)” value?
Its value is 24% and 33%.

And the “Population Tubulin-Different-Phenotype (%)” value?
The value was 76% and 84%.

What about the “Total Cell Count” value of the same molecule?
The value was 162 and 99.

`O=c1ccc2ccc(OCCCCN3CCN(c4cccc5sccc45)CC3)cc2[nH]1` [BREXPIPRAZOLE] was tested. Which “Population Apoptotic (%)” value did it give?
Its value is 62% and 44%.

What about the “Population Fragmented Nuclei (%)” value of the same molecule?
Its value is 18% and 30%.

And the “Population Healthy Nuclei (%)” value?
The value was 50% and 43%.

What about the “Population Hoechst High Intensity Objects (%)” value of the same molecule?
The value was 34%.

What about the “Population Membrane Permeable-Phenotype (%)” value of the same molecule?
The value was 0%.

And the “Population Mitochondria Different-Phenotype (%)” value?
Its value is 60% and 20%.

And the “Population Mitotic Cells (%)” value?
The value was 37% and 55%.

And the “Population Normal (%)” value?
The value was 65%.

What about the “Population Pyknosed Nuclei (%)” value of the same molecule?
Its value is 31% and 26%.

And the “Population Tubulin-Different-Phenotype (%)” value?
Its value is 88% and 55%.

And the “Total Cell Count” value?
The value was 208 and 317.
